The values below come from ChEMBL document CHEMBL1131450, “Synthesis and antitumor evaluation of 2,5-disubstituted-indazolo[4, 3-gh]isoquinolin-6(2H)-ones (9-aza-anthrapyrazoles)” (J Med Chem, 1998).

Molecules are shown by their SMILES. ≈ marks a conversion by molar mass, not a printed value.

Experiment [1] has as its system LoVo. As to the kind of experiment: In vitro cytotoxicity on human colon adenocarcinoma (LoVo ) tumor cell line. Type of experiment: functional, cell-based.
The test system of experiment [2] is MX1. As to the kind of experiment: In vivo antitumor activity was measured on MX-1 human mammary carcinoma cells. TWI%=tumor weight inhibition. Optimal dose 27 mg/kg/day. Type of experiment: functional.
Experiment [3] concerns P388. As to the kind of experiment: In vivo antitumor activity was measured on systemic P388 murine leukemia cells. Optimal dose 24 mg/kg/day. Format: functional, Mus musculus. The gist of the method:
(§1)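 CD2F1 male mice given 10⁶ P388 leukemia cells iv (day 0); drug given iv on days 1, 4 and 7. Survival expressed as T/C% = median survival time of treated / median survival of controls × 100, reported at optimal dose (mg/kg/day) or maximum tested dose.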

For experiment [4], the system named is LoVo. Put plainly: Resistance index measured as the ratio of IC50 of LoVo/Dx cell line to that of LoVo cell line. Type of experiment: functional, Homo sapiens.
Another experiment relates to LoVo/Dx (Homo sapiens). As to the kind of experiment: cells.
For experiment [5], the system named is MX1. As to the kind of experiment: In vivo antitumor activity was measured on MX-1 human mammary carcinoma cells. TWI%=tumor weight inhibition. Optimal dose 90 mg/kg/day. Format: functional.
Experiment [6] deals with P388. As to the kind of experiment: In vivo antitumor activity was measured on systemic P388 murine leukemia cells. Maximum tested dose 40 mg/kg/day. Format: functional, Mus musculus. An outline of the steps:
as §1

The test system of experiment [7] is MX1. Put plainly: In vivo antitumor activity was measured on MX-1 human mammary carcinoma cells. TWI%=tumor weight inhibition. Optimal dose 150 mg/kg/day. Type of experiment: functional.
In experiment [8] the test system is P388. As to the kind of experiment: In vivo antitumor activity was measured on systemic P388 murine leukemia cells. Optimal dose 7.5 mg/kg/day. Format: functional, Mus musculus. An outline of the steps: as §1
For experiment [9], the system named is MX1. As to the kind of experiment: In vivo antitumor activity was measured on MX-1 human mammary carcinoma cells. TWI%=tumor weight inhibition. Optimal dose 40 mg/kg/day. Format: functional.
Experiment [10] concerns P388. Put plainly: In vivo antitumor activity was measured on systemic P388 murine leukemia cells. Maximum tested dose 12 mg/kg/day. Type of experiment: functional, Mus musculus. An outline of the steps: as §1
Experiment [11] concerns P388. Format: functional, Mus musculus.
For experiment [12], the system named is MX1. As to the kind of experiment: In vivo antitumor activity was measured on MX-1 human mammary carcinoma cells. TWI%=tumor weight inhibition. Optimal dose 12 mg/kg/day. Format: functional.
Experiment [13] has as its system MX1. As to the kind of experiment: In vivo antitumor activity was measured on MX-1 human mammary carcinoma cells. TWI%=tumor weight inhibition. Optimal dose 20 mg/kg/day. Format: functional.
Experiment [14] relates to MX1. As to the kind of experiment: In vivo antitumor activity was measured on MX-1 human mammary carcinoma cells. TWI%=tumor weight inhibition. Optimal dose 2 mg/kg/day. Format: functional.
In experiment [15] the test system is P388. As to the kind of experiment: In vivo antitumor activity was measured on systemic P388 murine leukemia cells. Optimal dose 4 mg/kg/day. Format: functional, Mus musculus. The gist of the method: as §1
For experiment [16], the system named is P388. As to the kind of experiment: In vivo antitumor activity was measured on systemic P388 murine leukemia cells. Optimal dose 6 mg/kg/day. Format: functional, Mus musculus. The gist of the method: as §1
For experiment [17], the system named is MX1. As to the kind of experiment: In vivo antitumor activity was measured on MX-1 human mammary carcinoma cells. TWI%=tumor weight inhibition. Optimal dose 9 mg/kg/day. Type of experiment: functional.
In experiment [18] the test system is P388. Put plainly: In vivo antitumor activity was measured on systemic P388 murine leukemia cells. Maximum tested dose 60 (mg/kg/day). Type of experiment: functional, Mus musculus. The gist of the method:
as §1

Experiment [19] deals with MX1. As to the kind of experiment: In vivo antitumor activity was measured on MX-1 human mammary carcinoma cells. TWI%=tumor weight inhibition. Optimal dose 6 mg/kg/day. Type of experiment: functional.
Experiment [20] deals with P388. Put plainly: In vivo antitumor activity was measured on systemic P388 murine leukemia cells. Optimal dose 3 mg/kg/day. Format: functional, Mus musculus. The gist of the method: as §1
The test system of experiment [21] is MX1. Put plainly: In vivo antitumor activity was measured on MX-1 human mammary carcinoma cells. TWI%=tumor weight inhibition. Optimal dose at 3 mg/kg/day. Type of experiment: functional.
Experiment [22] deals with P388. As to the kind of experiment: In vivo antitumor activity was measured on systemic P388 murine leukemia cells. Optimal dose at 3 mg/kg/day. Type of experiment: functional, Mus musculus. An outline of the steps: as §1
Experiment [23] deals with MX1. As to the kind of experiment: In vivo antitumor activity was measured on MX-1 human mammary carcinoma cells. TWI%=tumor weight inhibition. Optimal dose 17.5 mg/kg/day. Format: functional.
Experiment [24] deals with P388. As to the kind of experiment: In vivo antitumor activity was measured on systemic P388 murine leukemia cells. Optimal dose 75 mg/kg/day. Conditions: in the assay text read “7.5 mg/kg/day” for “75 mg/kg/day”. Format: functional, Mus musculus. The gist of the method: as §1

Broadly, the IC50 is the midpoint of a concentration-inhibition curve. The low end stands for inhibition by little substance, the high end for a need for much substance. What is called T/C is the ratio of treated to control. `CN(C)CCn1nc2c3c(c(NCCN4CCOCC4)ccc31)C(=O)c1ccncc1-2`: the IC50 in the experiment with LoVo [1] came out at 1.35 µg/mL (≈ 3.21 µM); in the experiment with LoVo/Dx (Homo sapiens) it was 3.63 µg/mL (≈ 8.63 µM). Moreover, in the experiment on MX1 [2], the TWI was determined as 48%. The T/C in the experiment on P388 [3] was determined as 256%. The RI with LoVo [4] is reported as 2.7.
`CN(C)CCn1nc2c3c(c(NCCN(CCO)CCO)ccc31)C(=O)c1ccncc1-2`: the IC50 with LoVo [1] is 2.13 µg/mL (≈ 4.86 µM); in the experiment with LoVo/Dx (Homo sapiens), above 100 µg/mL. In addition, in the experiment with MX1 [5], the TWI amounted to 97%. This molecule also returned a T/C with P388 [6] of 175%. For the same molecule, the RI with LoVo [4] was above 47.
As for `NCCn1nc2c3c(c(NCCN(CCO)CCO)ccc31)C(=O)c1ccncc1-2`, the values for the IC50 with LoVo [1] and with LoVo/Dx (Homo sapiens) were 46.4 µg/mL (≈ 113 µM) and above 100 µg/mL, respectively. The same molecule came in with a TWI in the experiment with MX1 [7] of 50%. Besides, in the experiment with P388 [8], the T/C worked out at 194%. Besides, the RI in the experiment with LoVo [4] was 2.1.
For `CCN(CC)CCNc1ccc2c3c(nn2CCN)-c2cnccc2C(=O)c13`, the results for the IC50 with LoVo [1] and with LoVo/Dx (Homo sapiens) were 0.52 µg/mL (≈ 1.37 µM) and 15.7 µg/mL (≈ 41.5 µM), respectively. In the experiment with MX1 [9], this molecule yielded a TWI of 51%. In addition, in the experiment on P388 [10], the T/C is reported as 147%. In the experiment on LoVo [4], the RI was 30.
Turning to `CN(C)CCNc1ccc2c3c(nn2CCO)-c2cnccc2C(=O)c13`, the IC50 in the experiment with LoVo [1] was 18.5 µg/mL (≈ 52.6 µM); in the experiment with LoVo/Dx (Homo sapiens), above 100 µg/mL. In the experiment on MX1 [5], this molecule displayed a TWI of 16%. The T/C in the experiment with P388 [6] is 112%. Moreover, the RI in the experiment with LoVo [4] was above 5.4.
As to `CN(C)CCn1nc2c3c(c(NCCN(C)CCO)ccc31)C(=O)c1ccncc1-2`, the IC50 with LoVo [1] was determined as 0.049 µg/mL (≈ 0.12 µM); in the experiment on LoVo/Dx (Homo sapiens), 1.55 µg/mL (≈ 3.79 µM). This molecule also yielded a T/C with P388 [11] of 280%. For the same molecule, the RI in the experiment with LoVo [4] stood at 31.6. In addition, the TWI in the experiment on MX1 [12] is listed as 75%.
For `NCCNc1ccc2c3c(nn2CCNCCO)-c2cnccc2C(=O)c13`, the IC50 in the experiment with LoVo [1] was 2.17 µg/mL (≈ 5.92 µM); in the experiment on LoVo/Dx (Homo sapiens), above 100 µg/mL. Besides, in the experiment on MX1 [13], the TWI came out at 74%. In the experiment on P388 [11], the T/C was 175%. In the experiment with LoVo [4], the RI is on record as above 46.
In the case of `CN(C)CCNc1ccc2c3c(nn2CCN(C)C)-c2cnccc2C(=O)c13`, the IC50 with LoVo [1] amounted to 0.35 µg/mL (≈ 0.925 µM); in the experiment with LoVo/Dx (Homo sapiens), 1 µg/mL (≈ 2.64 µM). The molecule also registered a TWI with MX1 [14] of 56%. Also, in the experiment on P388 [15], the T/C was found to be 381%. In addition, the RI in the experiment on LoVo [4] amounted to 2.8.
Consider `CN(C)CCn1nc2c3c(c(NCCNCCO)ccc31)C(=O)c1ccncc1-2`, for which the IC50 in the experiment with LoVo [1] is 0.2 µg/mL (≈ 0.507 µM); in the experiment with LoVo/Dx (Homo sapiens), 41.2 µg/mL (≈ 104 µM). This molecule returned a T/C in the experiment on P388 [16] of 194%. In addition, the RI with LoVo [4] is 206. The molecule further showed a TWI with MX1 [17] of 99%.
Take `NCCNc1ccc2c3c(nn2CCO)-c2cnccc2C(=O)c13`: the IC50 with LoVo [1] was 28.6 µg/mL (≈ 88.4 µM); with LoVo/Dx (Homo sapiens), above 100 µg/mL. In the experiment with P388 [18], the T/C stood at 106%. Also, the RI in the experiment on LoVo [4] is recorded as above 3.5.
Turning to `NCCn1nc2c3c(c(NCCN4CCOCC4)ccc31)C(=O)c1ccncc1-2`, the IC50 with LoVo [1] is 1.76 µg/mL (≈ 4.48 µM); with LoVo/Dx (Homo sapiens) it was above 100 µg/mL. Besides, the TWI in the experiment with MX1 [9] came to 32%. The molecule further registered a T/C with P388 [6] of 129%. For the same molecule, the RI in the experiment on LoVo [4] is recorded as above 57.
With `CNCCNc1ccc2c3c(nn2CCN)-c2cnccc2C(=O)c13`, the IC50 in the experiment on LoVo [1] came to 0.21 µg/mL (≈ 0.624 µM); in the experiment on LoVo/Dx (Homo sapiens) it was 10.2 µg/mL (≈ 30.3 µM). In addition, the TWI in the experiment with MX1 [19] amounted to 70%. This molecule displayed a T/C with P388 [20] of 153%. Also, the RI with LoVo [4] is listed as 49.
For the molecule `O=C1c2c(O)ccc(O)c2C(=O)c2c(NCCNCCO)ccc(NCCNCCO)c21` [MITOXANTRONE], the figures for the half-maximal inhibitory concentration (IC50) in the experiment on LoVo [1] and in the experiment on LoVo/Dx (Homo sapiens) were 0.024 µg/mL (≈ 0.054 µM) and 0.67 µg/mL (≈ 1.51 µM), respectively. In the experiment on MX1 [21], this molecule returned a TWI of 57%. For the same molecule, the T/C in the experiment with P388 [22] is given as 197%. Also, the RI in the experiment on LoVo [4] is 28.
As to `CNCCNc1ccc2c3c(nn2CCNCCO)-c2cnccc2C(=O)c13` [NORTOPIXANTRONE], the values for the IC50 with LoVo [1] and in the experiment on LoVo/Dx (Homo sapiens) were 0.54 µg/mL (≈ 1.42 µM) and above 100 µg/mL, respectively. Moreover, the TWI with MX1 [23] is 96%. The T/C with P388 [24] was 167%. In the experiment on LoVo [4], the RI is on record as above 185.
